Tests used:
Type in all cases: ADME, organism-based
[1] = Cmax in healthy human plasma at 30 mg, po administered as single ascending doses as solution during 10 hrs overnight fasting state; parameters: dose 30 mg, route oral
Summary of the method: (§1)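 Healthy Caucasian male volunteers, single oral dose with 240 ml water after a 10-h overnight fast. Heparinised venous blood was drawn predose and at 0.25–14 h. Plasma was stored frozen. Parent drug and metabolites M1–M3 were measured by LC/MS-MS (MRM, deuterated internal standard). Noncompartmental analysis gave Cmax observed, t1/2 = 0.693/kel (terminal regression) and MRT = AUMC/AUC. Values are geometric means.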

[2] = Tmax in healthy human plasma at 40 mg, po administered as single ascending doses as solution during 10 hrs overnight fasting state
Summary of the method: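 Healthy Caucasian male volunteers, randomized within each dose group against placebo, given a single oral solution with 240 ml water after a 10-h overnight fast. Plasma sampled predose and at 0.25–14 h, quantified by LC/MS-MS (MRM, deuterated internal standard). Tmax read directly from individual noncompartmental concentration–time data.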

[3] = Cmax in healthy human plasma at 80 mg, po administered as single immediate release tablets during 10 hrs overnight fasting state; parameters: dose 80 mg, route oral; summary of the method: as §1
[4] = AUC in healthy human plasma at 40 mg, po administered as two 20 mg immediate release tablets daily for 3 days during 10 hrs overnight fasting state measured after 1 day; parameters: time < 10 hr, dose 40 mg, route oral
Summary of the method: (§2)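 Healthy Caucasian males took 40 mg (2×20-mg IR tablets) or 80 mg (4 tablets) orally daily for 3 days after a 10-h fast. Plasma parent drug was measured by LC/MS-MS from predose to 14 h after the first and third doses. Noncompartmental analysis: AUC by log-linear trapezoid extrapolated via kel, CL/F = dose/AUC, V/F = CL/F÷kel, geometric means.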

[5] = Tmax in healthy human plasma at 40 mg, po administered as two 20 mg immediate release tablets daily for 3 days during 10 hrs overnight fasting state measured after 1 day
Summary of the method: (§3)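 Healthy Caucasian men (8 active, 4 placebo per dose) dosed with tablets daily for 3 days after 10-h fast. Lithium-heparin plasma sampled predose and 0.25–14 h after day-1 and day-3 doses, stored frozen. Parent and M1–M3 quantified by LC/MS-MS in positive-ion MRM. Tmax taken directly from observed individual data.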

[6] = Tmax in healthy human plasma at 40 mg, po administered as two 20 mg immediate release tablets daily for 3 days during 10 hrs overnight fasting state measured after 3 day; summary of the method: as §3
[7] = Mean residence time in healthy human at 40 mg, po administered as two 20 mg immediate release tablets daily for 3 days during 10 hrs overnight fasting state measured after 3 day; details: in vivo
Summary of the method: (§4)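 Healthy Caucasian males took tablets once daily for 3 days with 240 ml water after a 10-h fast. Heparinised blood was drawn predose and at 0.25–14 h after the first and last doses. Plasma parent drug and metabolites M1–M3 were measured by LC/MS-MS (MRM, deuterated internal standard). Noncompartmental analysis gave Cmax observed, t1/2 = 0.693/kel and MRT = AUMC/AUC. Values are geometric means.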

[8] = Apparent oral clearance in healthy human at 40 mg, po administered as two 20 mg immediate release tablets daily for 3 days during 10 hrs overnight fasting state measured after 1 day; details: in vivo; summary of the method: as §2
[9] = Apparent volume of distribution with respect to the bioavailability in healthy human at 40 mg, po administered as two 20 mg immediate release tablets daily for 3 days during 10 hrs overnight fasting state measured after 3 day; details: in vivo, read-out: Vc/F; summary of the method: as §2
[10] = AUC in healthy human plasma at 80 mg, po administered as four 20 mg immediate release tablets daily for 3 days during 10 hrs overnight fasting state measured after 1 day; parameters: dose 80 mg, time < 10 hr, route oral; summary of the method: as §2
[11] = Mean residence time in healthy human at 80 mg, po administered as four 20 mg immediate release tablets daily for 3 days during 10 hrs overnight fasting state measured after 1 day; details: in vivo; summary of the method: as §4
[12] = Apparent oral clearance in healthy human at 80 mg, po administered as four 20 mg immediate release tablets daily for 3 days during 10 hrs overnight fasting state measured after 3 day; details: in vivo; summary of the method: as §2

## C[C@H]1[C@H](N2CCS(=O)(=O)CC2)O[C@@H]2O[C@@]3(C)CC[C@H]4[C@H](C)CC[C@@H]1[C@@]24OO3 [ARTEMIFONE]
[1]
  Cmax: 50.5 ng/mL
[2]
  Tmax: 0.625 h
[3]
  Cmax: 140 ng/mL
[4]
  AUC at 10 h: 184 ng·h/mL
[5]
  Tmax: 1.5 h
[6]
  Tmax: 1.13 h
[7]
  MRT: 3.74 h
[8]
  CL/F: 3630 mL/min
[9]
  Vd/F: 16.1 L/kg
[10]
  AUC at 10 h: 343 ng·h/mL
[11]
  MRT: 3.3 h
[12]
  CL/F: 3950 mL/min

— ChEMBL document CHEMBL1671864, “First assessment in humans of the safety, tolerability, pharmacokinetics, and ex vivo pharmacodynamic antimalarial activity of the new artemisinin derivative artemisone” (Antimicrob Agents Chemother, 2008)
